Publication PMC6453127 (Biochimica et biophysica acta. General subjects, 2017)
“Also recorded” adds a separate entry of the source. One block for each compound: values may come before it.

Legend:
[1] = biological target: T1, Hsp90β (Homo sapiens, UniProt P08238); assay: Transcreener ADP Hsp90 ATPase assay; assay type: biochemical
[2] = biological target: His6-Hsp90β CTD (Homo sapiens, UniProt P08238); assay: BS3 crosslinking dimerization/oligomerization assay, His6-Hsp90β CTD; assay type: biochemical; settings: for oligomerization state of His6-Hsp90β CTD (crosslinking): 2 μM protein, BS3 crosslinker
Sequence of His6-Hsp90β CTD (P08238 530-724): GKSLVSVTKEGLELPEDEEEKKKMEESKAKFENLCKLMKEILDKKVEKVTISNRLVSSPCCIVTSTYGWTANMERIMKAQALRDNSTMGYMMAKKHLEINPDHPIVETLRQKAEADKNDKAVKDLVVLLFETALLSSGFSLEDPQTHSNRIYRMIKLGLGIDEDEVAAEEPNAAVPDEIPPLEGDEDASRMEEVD

[3] = biological target: GST-Hsp90α CTD (Homo sapiens, UniProt P07900); assay: ADH aggregation; assay type: biochemical; settings: 40 μM compound; 500 nM Hsp90 CTD; 55 °C, end point 90 min
Sequence of GST-Hsp90α CTD (P07900 626-732): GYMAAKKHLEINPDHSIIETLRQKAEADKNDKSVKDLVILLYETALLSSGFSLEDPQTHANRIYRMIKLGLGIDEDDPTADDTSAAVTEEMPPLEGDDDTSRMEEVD
How it was run: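 Reaction: 6.2 μM equine ADH, with or without 500 nM GST-Hsp90α CTD and compound. Aggregation induced at 55 °C, read as absorbance at 360 nm every minute for 90 min. The 90-min endpoint was used, with the mean of ADH alone set to 100%. Three independent experiments.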

[4] = biological target: T1, Hsp90β; assay: Competitive displacement of FITC-GA; assay type: binding; settings: competitor 3 nM to 3 μM; 60 nM Hsp90β, 5 nM FITC-GA
[5] = biological target: GST-Hsp90α CTD (626–732) (Homo sapiens, UniProt P07900); assay: DARTs assay with GST-Hsp90α CTD; assay type: binding; settings: 200 μM compound
Sequence of GST-Hsp90α CTD (626–732) (P07900 626-732): as above

[6] = tested on: LNCaP cells; assay: Western blot of Hsp90 clients and heat shock proteins in LNCaP cells; assay type: cell-based; settings: 48 h
How it was run: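 ATCC LNCaP cells kept in ATCC-recommended medium, authenticated and used within 20 passages. Cells treated for 48 h, trypsinised, PBS-washed and lysed in RIPA with protease inhibitors, 1 mM PMSF, 0.1% Triton X-100 and 1 mM DTT. Protein measured by Bradford before western blot. Band intensities of treated samples expressed as percentage of vehicle.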

[7] = biological target: Hsp70 (Homo sapiens, UniProt P0DMV8); assay: Transcreener ADP Hsp70 ATPase assay; assay type: biochemical; settings: 0.5 μM Hsp70; up to 200 μM
Sequence of Hsp70 (P0DMV8 whole entry): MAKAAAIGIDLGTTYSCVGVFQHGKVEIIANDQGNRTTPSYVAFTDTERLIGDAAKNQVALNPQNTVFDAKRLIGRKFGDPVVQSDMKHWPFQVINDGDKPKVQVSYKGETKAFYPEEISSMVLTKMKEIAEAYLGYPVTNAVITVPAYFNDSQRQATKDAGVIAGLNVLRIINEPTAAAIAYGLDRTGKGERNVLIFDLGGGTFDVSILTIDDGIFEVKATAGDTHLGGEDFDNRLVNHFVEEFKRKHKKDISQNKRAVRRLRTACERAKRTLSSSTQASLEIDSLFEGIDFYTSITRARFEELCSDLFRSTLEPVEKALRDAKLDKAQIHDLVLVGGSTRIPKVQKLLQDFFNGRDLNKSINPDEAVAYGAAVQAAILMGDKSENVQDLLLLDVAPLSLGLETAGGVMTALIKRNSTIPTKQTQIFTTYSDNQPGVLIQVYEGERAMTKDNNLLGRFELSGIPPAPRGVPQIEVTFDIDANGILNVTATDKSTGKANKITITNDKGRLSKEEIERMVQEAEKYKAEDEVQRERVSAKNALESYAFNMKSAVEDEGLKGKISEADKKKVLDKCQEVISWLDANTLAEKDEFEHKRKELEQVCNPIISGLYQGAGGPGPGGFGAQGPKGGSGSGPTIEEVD
How it was run: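 Stopped with EDTA stop-and-detect buffer containing ADP² antibody-IRDye QC-1 and 8 nM ADP Alexa594 tracer, 1 h at RT. Endpoint fluorescence intensity read. Three experiments, four-parameter logistic fit.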

T1 sequence (P08238 whole entry): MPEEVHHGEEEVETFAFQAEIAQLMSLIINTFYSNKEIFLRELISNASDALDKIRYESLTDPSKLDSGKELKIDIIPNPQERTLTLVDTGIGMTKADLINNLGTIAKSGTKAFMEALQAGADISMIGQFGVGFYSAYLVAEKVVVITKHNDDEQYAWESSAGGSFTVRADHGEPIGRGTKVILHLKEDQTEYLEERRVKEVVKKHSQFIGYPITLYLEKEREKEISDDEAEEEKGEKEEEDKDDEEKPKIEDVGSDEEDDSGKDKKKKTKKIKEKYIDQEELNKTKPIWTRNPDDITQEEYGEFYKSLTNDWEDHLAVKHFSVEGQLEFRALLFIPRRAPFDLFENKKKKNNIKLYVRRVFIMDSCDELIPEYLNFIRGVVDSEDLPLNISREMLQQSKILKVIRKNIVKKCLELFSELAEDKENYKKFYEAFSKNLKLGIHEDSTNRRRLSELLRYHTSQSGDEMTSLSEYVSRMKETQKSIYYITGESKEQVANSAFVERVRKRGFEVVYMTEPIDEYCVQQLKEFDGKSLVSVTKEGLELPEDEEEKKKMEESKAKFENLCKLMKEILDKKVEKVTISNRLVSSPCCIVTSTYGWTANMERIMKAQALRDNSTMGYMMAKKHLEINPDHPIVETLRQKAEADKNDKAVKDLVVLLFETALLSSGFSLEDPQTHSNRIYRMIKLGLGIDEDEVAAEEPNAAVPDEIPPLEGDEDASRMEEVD

IC50 [1]: ~216 µM
oligomerization state of His6-Hsp90β CTD (crosslinking) [2]: CTD monomer band was eliminated
Structure (SMILES): CN1CCN(CC(O)COc2ccc(C(C)(C)c3ccc(OCC(O)CN4CCN(C)CC4)cc3)cc2)CC1 (stereo not shown) [Analog A2, 3,3’-((propane-2,2-diylbis(4,1-phenylene))bis(oxy))bis(1-(4-methylpiperazin-1-yl)propan-2-ol)]

Structure (SMILES): CC(C)(c1ccc(OCC(O)CNCc2ccco2)cc1)c1ccc(OCC(O)CNCc2ccco2)cc1 (stereo not shown) [Analog A3, 3,3’-((propane-2,2-diylbis(4,1-phenylene))bis(oxy))bis(1-((fur-an-2-ylmethyl)amino)propan-2-ol)]
oligomerization state of His6-Hsp90β CTD (crosslinking) [2]: oligomer formation was completely inhibited
disruption of CTD dimer formation compared with Cm A1 ([2]; His6-Hsp90β CTD, 200 μM BS3 (Fig. S10)): disrupt dimer formation more efficiently than Cm A1

Structure (SMILES): CC(C)(c1ccc(OCC2CO2)cc1)c1ccc(OCC2CO2)cc1 (stereo not shown) [BADGE, bisphenol A diglycidyl ether]
inhibition of Hsp90 CTD chaperone (anti-aggregation) activity, ADH aggregation assay [3]: slight inhibition

competition with FITC-GA binding to Hsp90β [4]: compete with fluorescently labeled GA
Structure (SMILES): CCNC(=O)c1noc(-c2cc(C(C)C)c(O)cc2O)c1-c1ccc(CN2CCOCC2)cc1 [AUY922]

Structure (SMILES): CO[C@@H]1[C@@H](O)[C@@H](O)[C@H](Oc2ccc3cc(NC(C)=O)c(=O)oc3c2C)OC1(C)C [KU-32, reference compound]
protection of Hsp90 CTD from pronase degradation (DARTs) [5]: protects the Hsp90 CTD from pronase degradation at levels comparable

IC50, Hsp90β ATPase function ([1]; 0.5 μM Hsp90β, 250 μM ATP, 37 °C 30 min): does not have a measurable IC50
Structure (SMILES): CC(C)(c1ccc(O)cc1)c1ccc(O)cc1 [BPA, Bisphenol A]
inhibition of Hsp90 CTD chaperone (anti-aggregation) activity, ADH aggregation assay [3]: did not exhibit inhibition; also recorded: Minimal inhibition

competition with FITC-GA binding to Hsp90β [4]: compete with fluorescently labeled GA
Structure (SMILES): COC1=C2C[C@@H](C)C[C@H](OC)[C@H](O)[C@@H](C)/C=C(\C)[C@H](OC(N)=O)[C@@H](OC)/C=C\C=C(/C)C(=O)NC(=CC1=O)C2=O [GA, geldanamycin, reference compound]
induction of classical heat shock response (Hsp70, Hsp27, Hsp40) [6]: did induce the classical heat shock response
BRCA1 expression level compared to DMSO ([6]; GA control): 9%

Structure (SMILES): CC(C)(c1ccc(OCC(O)CN2CCOCC2)cc1)c1ccc(OCC(O)CN2CCOCC2)cc1 (stereo not shown) [Analog A1, 3,3’-((propane-2,2-diylbis(4,1-phenylene))bis(oxy))bis(1-mor-pholinopropan-2-ol)]
oligomerization state of His6-Hsp90β CTD (crosslinking) [2]: CTD monomer band was eliminated

Structure (SMILES): C=CCNC1=C2C[C@@H](C)C[C@H](OC)[C@H](O)[C@@H](C)/C=C(\C)[C@H](OC(N)=O)[C@@H](OC)/C=C\C=C(/C)C(=O)NC(=CC1=O)C2=O [Analog 17-AAG, reference compound]
inhibition of Hsp70 ATPase function [7]: no effect on Hsp70 ATPase function

IC50 [1]: ~262 µM
oligomerization state of His6-Hsp90β CTD (crosslinking) [2]: CTD monomer band was eliminated
Structure (SMILES): CC(C)CNCC(O)COc1ccc(C(C)(C)c2ccc(OCC(O)CNCC(C)C)cc2)cc1 (stereo not shown) [Analog A8, 3,3’-((propane-2,2-diylbis(4,1-phenylene))bis(oxy))bis(1-(iso-butylamino)propan-2-ol)]
